Measured values reported in ChEMBL document CHEMBL1122118, “Novel opiates and antagonists. 4. 7-Alkanoylhydromorphones” (1982).
Activity calls are given as the source filed them. No cut-off for these calls is given here.

Columns and labels:
Mus musculus [1] = species: Mus musculus; assay: Agonistic activity by mouse acetic acid writhing test.; format: functional
Rattus norvegicus [2] = species: Rattus norvegicus; assay: Antagonistic activity was measured by Rat tail-flick morphine antagonist procedure; unable to achieve satisfactory dose response; format: functional, organism-based
Outline: (§1)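 Rat tail-flick test: the compound's ability to block analgesia from a fixed challenge dose of morphine was scored across a dose-response.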

Rattus norvegicus [3] = species: Rattus norvegicus; assay: Antagonistic activity was measured by Rat tail-flick morphine antagonist procedure; format: functional; outline: as §1
Mus musculus [4] = assay: Agonistic activity was measured by Mouse acetic acid writhing test; IA is Inactive at highest dose tested (10 mg/Kg); format: functional, organism-based
Rattus norvegicus [5] = assay: Antagonistic activity was measured by Rat tail-flick morphine antagonist procedure; IA is Inactive at highest dose tested (10 mg/Kg); format: functional, organism-based; outline: as §1

Structure (SMILES)	ED50 (Mus musculus [1]) [mg/kg]	AD50 (Rattus norvegicus [3]) [mg/kg]	also measured
CN1CC[C@]23c4c5ccc(O)c4O[C@H]2C(=O)CC[C@H]3[C@H]1C5 [HYDROMORPHONE]	0.08	–	–
CCCC(=O)C1CC2C3Cc4ccc(O)c5c4C2(CCN3C)C(O5)C1=O (stereo not drawn)	5.2	–	–
CO[C@@]12CC[C@@]3(C[C@@H]1[C@](C)(O)C(C)(C)C)[C@H]1Cc4ccc(O)c5c4[C@@]3(CCN1CC1CC1)[C@H]2O5 [BUPRENORPHINE]	0.13	–	AD50 (Rattus norvegicus [2]): unable to achieve satisfactory dose response
CC(C)C(=O)C1CC2C3Cc4ccc(O)c5c4C2(CCN3CC2CC2)C(O5)C1=O (stereo not drawn)	–	0.81	–
CCCC(=O)C1CC2C3Cc4ccc(OC)c5c4C2(CCN3C)C(O5)C1=O (stereo not drawn)	–	–	ED50 (Mus musculus [4]): inactive
COc1ccc2c3c1O[C@H]1C(=O)CC[C@H]4[C@@H](C2)N(C)CC[C@]314 [HYDROCODONE]	1.06	–	–
CCCCCC(=O)C1CC2C3Cc4ccc(O)c5c4C2(CCN3CC2CC2)C(O5)C1=O (stereo not drawn)	–	22	–
COc1ccc2c3c1OC1C(=O)C(C(=O)C(C)C)CC4C(C2)N(CC2CC2)CCC314 (stereo not drawn)	–	2.8	–
CCCCCC(=O)C1CC2C3Cc4ccc(OC)c5c4C2(CCN3C)C(O5)C1=O (stereo not drawn)	4	–	–
COc1ccc2c3c1OC1C(=O)CCC4C(C2)N(CC2CC2)CCC314 (stereo not drawn)	17	3.4	–
O=C(c1ccccc1)C1CC2C3Cc4ccc(O)c5c4C2(CCN3CC2CC2)C(O5)C1=O (stereo not drawn)	–	0.24	–
CCCCCCC(=O)C1CC2C3Cc4ccc(O)c5c4C2(CCN3CC2CC2)C(O5)C1=O (stereo not drawn)	0.4	–	AD50 (Rattus norvegicus [5]): inactive
CCC(=O)C1CC2C3Cc4ccc(OC)c5c4C2(CCN3CC2CC2)C(O5)C1=O (stereo not drawn)	> 10	6.5	–
CCCC(=O)C1CC2C3Cc4ccc(OC)c5c4C2(CCN3CC2CC2)C(O5)C1=O (stereo not drawn)	2.8	8.1	–
O=C1CCC2C3Cc4ccc(O)c5c4C2(CCN3CC2CC2)C1O5 (stereo not drawn)	1.3	0.19	–
CC(C)(C)CC(=O)C1CC2C3Cc4ccc(O)c5c4C2(CCN3CC2CC2)C(O5)C1=O (stereo not drawn)	–	>10	ED50 (Mus musculus [4]): inactive
CN1CC[C@]23c4c5ccc(O)c4O[C@H]2[C@@H](O)C=C[C@H]3[C@H]1C5 [MORPHINE]	0.79	–	–
CCCCC(=O)C1CC2C3Cc4ccc(O)c5c4C2(CCN3CC2CC2)C(O5)C1=O (stereo not drawn)	–	3.3	–
CC(=O)C1CC2C3Cc4ccc(O)c5c4C2(CCN3CC2CC2)C(O5)C1=O (stereo not drawn)	4	1.3	–
CCCCCCC(=O)C1CC2C3Cc4ccc(OC)c5c4C2(CCN3CC2CC2)C(O5)C1=O.Cl (stereo not drawn)	> 10	>10	–
COc1ccc2c3c1OC1C(=O)C(C(=O)c4ccccc4)CC4C(C2)N(CC2CC2)CCC314 (stereo not drawn)	–	8	–
COc1ccc2c3c1OC1C(=O)C(C(=O)c4ccc(F)cc4)CC4C(C2)N(CC2CC2)CCC314 (stereo not drawn)	–	>10	ED50 (Mus musculus [4]): inactive
CCCCCC(=O)C1CC2C3Cc4ccc(OC)c5c4C2(CCN3CC2CC2)C(O5)C1=O (stereo not drawn)	–	–	AD50 (Rattus norvegicus [5]): inactive
O=C(c1ccc(F)cc1)C1CC2C3Cc4ccc(O)c5c4C2(CCN3CC2CC2)C(O5)C1=O (stereo not drawn)	> 10	~10	–
CCCC(=O)C1CC2C3Cc4ccc(O)c5c4C2(CCN3CC2CC2)C(O5)C1=O (stereo not drawn)	–	2.6	–
COc1ccc2c3c1OC1C(=O)C(C(C)=O)CC4C(C2)N(CC2CC2)CCC314 (stereo not drawn)	> 10	>10	–
CCC(=O)C1CC2C3Cc4ccc(O)c5c4C2(CCN3CC2CC2)C(O5)C1=O (stereo not drawn)	–	0.52	ED50 (Mus musculus [4]): inactive
CCCCC(=O)C1CC2C3Cc4ccc(OC)c5c4C2(CCN3CC2CC2)C(O5)C1=O (stereo not drawn)	> 10	–	AD50 (Rattus norvegicus [5]): inactive
COc1ccc2c3c1OC1C(=O)C(C(C)=O)CC4C(C2)N(C)CCC314 (stereo not drawn)	23.5	–	–
